Results taken from ChEMBL document CHEMBL1955770, “Inhibition of S/G2 phase CDK4 reduces mitotic fidelity” (J Biol Chem, 2006).

Key:
[1] = target: Tyrosine-protein kinase ABL1 (Homo sapiens) (UniProt P00519); assay: Inhibition of ABL1 at 1 uM
[2] = target: Activated CDC42 kinase 1 (Homo sapiens) (UniProt Q07912); assay: Inhibition of ACK1 at 1 uM
Method in brief: (§1)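 Competition binding screen across a kinase panel with compound at 1 μM. Read-out is % competition. Kinases not hit at this concentration were scored '<50'. No Kd was determined for hits.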

[3] = target: BMP-2-inducible protein kinase (Homo sapiens) (UniProt Q9NSY1); assay: Inhibition of BIKE at 1 uM; method in brief: as §1
[4] = target: Serine/threonine-protein kinase B-raf (Homo sapiens) (UniProt P15056); assay: Inhibition of BRAF at 1 uM; method in brief: as §1
[5] = target: Calcium/calmodulin-dependent protein kinase type 1G (Homo sapiens) (UniProt Q96NX5); assay: Inhibition of CAMK1G at 1 uM; method in brief: as §1
[6] = target: Calcium/calmodulin-dependent protein kinase type II subunit gamma (Homo sapiens) (UniProt Q13555); assay: Inhibition of CAMK2G at 1 uM
Method in brief: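 Competition binding screen against a kinase panel, compound tested at a single concentration of 1 μM. Read-out is % competition, where higher scores mark stronger hits. Kinases not hit in the primary screen are reported as '<50'. No Kd values were determined.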

[7] = target: Dual specificity protein kinase CLK3 (Homo sapiens) (UniProt P49761); assay: Inhibition of CLK3 at 1 uM
[8] = target: Tyrosine-protein kinase CSK (Homo sapiens) (UniProt P41240); assay: Inhibition of CSK at 1 uM
[9] = target: Casein kinase I isoform epsilon (Homo sapiens) (UniProt P49674); assay: Inhibition of CSNK1E at 1 uM
[10] = target: Casein kinase II subunit alpha (Homo sapiens) (UniProt P68400); assay: Inhibition of CSNK2A1 at 1 uM
[11] = target: Ephrin type-A receptor 4 (Homo sapiens) (UniProt P54764); assay: Inhibition of EPHA4 at 1 uM
[12] = target: Ephrin type-A receptor 8 (Homo sapiens) (UniProt P29322); assay: Inhibition of EPHA8 at 1 uM
[13] = target: Tyrosine-protein kinase Fes/Fps (Homo sapiens) (UniProt P07332); assay: Inhibition of FES at 1 uM
[14] = target: Fibroblast growth factor receptor 2 (Homo sapiens) (UniProt P21802); assay: Inhibition of FGFR2 at 1 uM
[15] = target: Receptor-type tyrosine-protein kinase FLT3 (Homo sapiens) (UniProt P36888); assay: Inhibition of FLT3 at 1 uM
[16] = target: Vascular endothelial growth factor receptor 3 (Homo sapiens) (UniProt P35916); assay: Inhibition of FLT4 at 1 uM
[17] = target: Tyrosine-protein kinase FRK (Homo sapiens) (UniProt P42685); assay: Inhibition of FRK at 1 uM
[18] = target: Insulin-like growth factor 1 receptor (Homo sapiens, UniProt P08069); assay: Inhibition of IGF1R at 1 uM
[19] = target: Tyrosine-protein kinase JAK1 (Homo sapiens) (UniProt P23458); assay: Inhibition of JAK1(Kin.Dom.1) at 1 uM
[20] = target: Mitogen-activated protein kinase 9 (Homo sapiens) (UniProt P45984); assay: Inhibition of JNK2 at 1 uM
[21] = target: Mitogen-activated protein kinase 10 (Homo sapiens) (UniProt P53779); assay: Inhibition of JNK3 at 1 uM
[22] = target: Serine/threonine-protein kinase Nek2 (Homo sapiens) (UniProt P51955); assay: Inhibition of NEK2 at 1 uM
[23] = target: Serine/threonine-protein kinase Nek6 (Homo sapiens) (UniProt Q9HC98); assay: Inhibition of NEK6 at 1 uM
[24] = target: Serine/threonine-protein kinase Nek9 (Homo sapiens) (UniProt Q8TD19); assay: Inhibition of NEK9 at 1 uM
[25] = target: Serine/threonine-protein kinase PAK 1 (Homo sapiens) (UniProt Q13153); assay: Inhibition of PAK1 at 1 uM
[26] = target: Serine/threonine-protein kinase PAK 5 (Homo sapiens) (UniProt Q9P286); assay: Inhibition of PAK7/PAK5 at 1 uM
[27] = target: Platelet-derived growth factor receptor alpha (Homo sapiens) (UniProt P16234); assay: Inhibition of PDGFRA at 1 uM
[28] = target: Platelet-derived growth factor receptor beta (Homo sapiens) (UniProt P09619); assay: Inhibition of PDGFRB at 1 uM
[29] = target: Focal adhesion kinase 1 (Homo sapiens) (UniProt Q05397); assay: Inhibition of PTK2 at 1 uM
[30] = target: Protein-tyrosine kinase 2-beta (Homo sapiens) (UniProt Q14289); assay: Inhibition of PTK2B at 1 uM
[31] = target: Serine/threonine-protein kinase 10 (Homo sapiens) (UniProt O94804); assay: Inhibition of STK10 at 1 uM
[32] = target: Serine/threonine-protein kinase 3 (Homo sapiens) (UniProt Q13188); assay: Inhibition of STK3 at 1 uM
[33] = target: Dual specificity protein kinase TTK (Homo sapiens) (UniProt P33981); assay: Inhibition of TTK at 1 uM

Chain of Calcium/calmodulin-dependent protein kinase type 1G (Homo sapiens) (Q96NX5 whole entry): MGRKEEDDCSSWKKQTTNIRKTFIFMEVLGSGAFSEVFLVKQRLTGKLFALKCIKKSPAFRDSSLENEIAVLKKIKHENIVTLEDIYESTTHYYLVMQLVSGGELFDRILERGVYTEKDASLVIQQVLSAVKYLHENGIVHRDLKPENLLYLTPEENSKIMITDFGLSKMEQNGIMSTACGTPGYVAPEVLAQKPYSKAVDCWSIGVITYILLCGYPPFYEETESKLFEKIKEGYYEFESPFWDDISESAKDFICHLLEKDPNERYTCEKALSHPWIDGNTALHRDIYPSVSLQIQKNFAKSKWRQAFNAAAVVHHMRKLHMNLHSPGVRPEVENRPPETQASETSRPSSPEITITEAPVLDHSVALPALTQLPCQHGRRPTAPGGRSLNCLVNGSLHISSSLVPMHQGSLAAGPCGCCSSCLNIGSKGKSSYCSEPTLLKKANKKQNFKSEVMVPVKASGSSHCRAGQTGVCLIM
Chain of Serine/threonine-protein kinase PAK 1 (Homo sapiens) (Q13153 whole entry): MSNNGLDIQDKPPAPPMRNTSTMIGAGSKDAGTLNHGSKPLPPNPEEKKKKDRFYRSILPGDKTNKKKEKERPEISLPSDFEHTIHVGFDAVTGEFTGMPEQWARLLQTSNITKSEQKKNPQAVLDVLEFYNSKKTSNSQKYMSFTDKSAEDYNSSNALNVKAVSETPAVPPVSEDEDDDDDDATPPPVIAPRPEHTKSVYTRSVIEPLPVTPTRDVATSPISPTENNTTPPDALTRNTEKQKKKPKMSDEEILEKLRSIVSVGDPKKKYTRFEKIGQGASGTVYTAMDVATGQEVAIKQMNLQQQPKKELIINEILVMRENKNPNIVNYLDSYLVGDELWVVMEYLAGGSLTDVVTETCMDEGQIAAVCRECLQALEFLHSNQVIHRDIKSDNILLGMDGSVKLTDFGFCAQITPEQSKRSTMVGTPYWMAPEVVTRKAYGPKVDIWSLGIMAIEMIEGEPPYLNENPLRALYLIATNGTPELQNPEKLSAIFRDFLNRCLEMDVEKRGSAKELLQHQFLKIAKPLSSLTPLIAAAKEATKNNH
Chain of Activated CDC42 kinase 1 (Homo sapiens) (Q07912 whole entry, looked up): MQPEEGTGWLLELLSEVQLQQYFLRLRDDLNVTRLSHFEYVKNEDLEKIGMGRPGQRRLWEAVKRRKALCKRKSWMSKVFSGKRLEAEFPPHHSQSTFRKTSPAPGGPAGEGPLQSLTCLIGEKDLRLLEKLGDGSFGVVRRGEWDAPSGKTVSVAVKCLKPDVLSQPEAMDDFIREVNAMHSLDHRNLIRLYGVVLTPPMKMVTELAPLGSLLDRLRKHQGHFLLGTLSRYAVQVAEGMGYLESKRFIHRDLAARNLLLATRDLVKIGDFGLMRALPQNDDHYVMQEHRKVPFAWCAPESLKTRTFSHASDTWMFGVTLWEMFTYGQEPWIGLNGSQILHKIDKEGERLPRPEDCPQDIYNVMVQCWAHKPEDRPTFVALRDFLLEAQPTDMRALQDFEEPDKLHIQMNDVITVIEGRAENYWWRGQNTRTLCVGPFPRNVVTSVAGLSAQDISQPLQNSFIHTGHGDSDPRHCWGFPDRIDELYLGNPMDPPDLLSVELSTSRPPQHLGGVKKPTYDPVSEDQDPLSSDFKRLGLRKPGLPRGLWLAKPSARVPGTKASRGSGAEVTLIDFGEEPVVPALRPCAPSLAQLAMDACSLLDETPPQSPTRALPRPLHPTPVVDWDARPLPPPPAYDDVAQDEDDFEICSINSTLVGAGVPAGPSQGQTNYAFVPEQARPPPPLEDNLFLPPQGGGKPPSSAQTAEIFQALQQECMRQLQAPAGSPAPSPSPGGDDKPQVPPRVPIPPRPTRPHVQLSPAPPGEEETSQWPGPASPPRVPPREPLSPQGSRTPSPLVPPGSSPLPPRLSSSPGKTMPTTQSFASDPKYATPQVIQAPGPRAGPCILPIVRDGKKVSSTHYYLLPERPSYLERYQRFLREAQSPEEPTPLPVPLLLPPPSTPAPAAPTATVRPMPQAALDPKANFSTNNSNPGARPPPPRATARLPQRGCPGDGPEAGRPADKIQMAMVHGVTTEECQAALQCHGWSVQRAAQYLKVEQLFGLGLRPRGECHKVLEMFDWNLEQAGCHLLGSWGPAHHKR
Chain of Serine/threonine-protein kinase Nek2 (Homo sapiens) (P51955 whole entry): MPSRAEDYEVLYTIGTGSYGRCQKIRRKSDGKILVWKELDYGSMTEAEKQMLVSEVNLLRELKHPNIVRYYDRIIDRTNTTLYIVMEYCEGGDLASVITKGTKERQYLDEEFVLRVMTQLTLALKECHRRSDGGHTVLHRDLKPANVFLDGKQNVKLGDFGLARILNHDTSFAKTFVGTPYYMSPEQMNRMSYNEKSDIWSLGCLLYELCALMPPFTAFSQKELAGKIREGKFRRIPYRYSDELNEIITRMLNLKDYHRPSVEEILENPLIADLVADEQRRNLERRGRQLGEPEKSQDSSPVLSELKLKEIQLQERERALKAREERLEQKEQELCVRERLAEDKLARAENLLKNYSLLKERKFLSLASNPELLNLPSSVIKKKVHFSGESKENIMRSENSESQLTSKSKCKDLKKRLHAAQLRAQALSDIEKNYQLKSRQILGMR
Chain of Dual specificity protein kinase CLK3 (Homo sapiens) (P49761 whole entry, looked up): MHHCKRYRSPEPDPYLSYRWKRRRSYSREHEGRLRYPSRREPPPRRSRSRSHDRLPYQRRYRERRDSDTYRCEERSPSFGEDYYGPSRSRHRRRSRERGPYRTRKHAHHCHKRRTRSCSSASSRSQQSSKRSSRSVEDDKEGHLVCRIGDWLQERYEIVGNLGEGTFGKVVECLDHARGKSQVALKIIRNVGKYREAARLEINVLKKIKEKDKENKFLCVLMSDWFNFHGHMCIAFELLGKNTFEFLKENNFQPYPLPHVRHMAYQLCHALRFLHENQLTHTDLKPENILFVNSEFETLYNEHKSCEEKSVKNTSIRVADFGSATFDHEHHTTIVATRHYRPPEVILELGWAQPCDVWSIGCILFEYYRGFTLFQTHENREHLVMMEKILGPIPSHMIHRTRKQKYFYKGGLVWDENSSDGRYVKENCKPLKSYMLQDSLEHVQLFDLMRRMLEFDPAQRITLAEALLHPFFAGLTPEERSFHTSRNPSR
Chain of Fibroblast growth factor receptor 2 (Homo sapiens) (P21802 22-821 limits assumed): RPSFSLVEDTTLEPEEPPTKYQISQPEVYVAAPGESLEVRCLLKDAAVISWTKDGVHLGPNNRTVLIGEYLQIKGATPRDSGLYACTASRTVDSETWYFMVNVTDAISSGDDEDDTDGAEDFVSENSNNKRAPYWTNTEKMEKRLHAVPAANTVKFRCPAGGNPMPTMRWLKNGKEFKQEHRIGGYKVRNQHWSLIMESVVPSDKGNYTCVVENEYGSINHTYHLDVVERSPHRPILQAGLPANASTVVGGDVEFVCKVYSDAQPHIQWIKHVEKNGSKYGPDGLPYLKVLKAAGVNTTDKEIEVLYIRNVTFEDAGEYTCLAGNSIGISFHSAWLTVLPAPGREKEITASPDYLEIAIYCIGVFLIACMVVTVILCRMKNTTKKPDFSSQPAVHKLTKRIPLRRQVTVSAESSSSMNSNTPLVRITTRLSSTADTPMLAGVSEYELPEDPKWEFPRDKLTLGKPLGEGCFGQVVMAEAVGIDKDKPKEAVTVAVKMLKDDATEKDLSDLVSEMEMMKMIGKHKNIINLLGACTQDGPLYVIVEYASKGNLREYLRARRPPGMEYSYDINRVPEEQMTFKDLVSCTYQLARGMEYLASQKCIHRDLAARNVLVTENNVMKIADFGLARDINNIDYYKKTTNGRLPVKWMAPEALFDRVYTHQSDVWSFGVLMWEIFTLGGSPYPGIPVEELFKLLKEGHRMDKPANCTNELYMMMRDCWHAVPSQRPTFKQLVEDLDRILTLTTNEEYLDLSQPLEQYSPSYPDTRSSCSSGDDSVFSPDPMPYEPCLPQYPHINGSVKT
Chain of Mitogen-activated protein kinase 10 (Homo sapiens) (P53779 whole entry): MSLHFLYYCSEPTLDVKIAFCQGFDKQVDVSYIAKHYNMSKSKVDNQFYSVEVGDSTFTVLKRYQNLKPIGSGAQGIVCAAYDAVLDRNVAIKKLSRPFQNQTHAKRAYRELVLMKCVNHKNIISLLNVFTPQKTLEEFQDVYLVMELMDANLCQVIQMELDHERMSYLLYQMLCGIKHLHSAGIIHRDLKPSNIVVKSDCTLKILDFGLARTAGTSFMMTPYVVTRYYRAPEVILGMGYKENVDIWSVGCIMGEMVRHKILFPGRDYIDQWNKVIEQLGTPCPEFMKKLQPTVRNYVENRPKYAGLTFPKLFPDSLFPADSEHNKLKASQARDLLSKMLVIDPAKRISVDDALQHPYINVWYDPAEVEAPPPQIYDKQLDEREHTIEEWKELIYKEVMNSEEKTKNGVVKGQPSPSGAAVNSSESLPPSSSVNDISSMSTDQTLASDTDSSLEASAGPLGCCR
Chain of Mitogen-activated protein kinase 9 (Homo sapiens) (P45984 whole entry, looked up): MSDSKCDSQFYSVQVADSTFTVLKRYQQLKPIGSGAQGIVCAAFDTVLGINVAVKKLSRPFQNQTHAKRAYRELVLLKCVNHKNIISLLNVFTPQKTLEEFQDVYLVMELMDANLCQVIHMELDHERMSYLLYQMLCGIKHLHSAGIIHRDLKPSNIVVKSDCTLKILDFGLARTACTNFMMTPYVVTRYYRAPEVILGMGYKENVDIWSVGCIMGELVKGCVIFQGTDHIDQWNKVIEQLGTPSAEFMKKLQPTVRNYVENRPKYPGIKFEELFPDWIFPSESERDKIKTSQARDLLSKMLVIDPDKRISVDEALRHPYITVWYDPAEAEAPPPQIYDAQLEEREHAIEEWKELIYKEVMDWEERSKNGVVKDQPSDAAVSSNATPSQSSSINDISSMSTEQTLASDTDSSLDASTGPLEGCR
Chain of Serine/threonine-protein kinase Nek6 (Homo sapiens) (Q9HC98 whole entry): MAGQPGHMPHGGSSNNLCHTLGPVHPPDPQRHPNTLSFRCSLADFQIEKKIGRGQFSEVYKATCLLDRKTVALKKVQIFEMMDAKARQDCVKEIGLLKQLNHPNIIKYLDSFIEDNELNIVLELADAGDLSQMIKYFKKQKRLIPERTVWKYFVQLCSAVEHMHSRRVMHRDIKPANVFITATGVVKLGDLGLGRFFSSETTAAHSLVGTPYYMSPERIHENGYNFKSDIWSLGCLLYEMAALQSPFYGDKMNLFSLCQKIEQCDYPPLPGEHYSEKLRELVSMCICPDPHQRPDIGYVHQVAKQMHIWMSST

CN1CCN(c2ccc(Nc3nc(N)c(C(=O)c4ccc5c(c4)OCCO5)s3)cc2)CC1 gave an inhibition [1] of less than 50%, an inhibition [2] of less than 50% and an inhibition [3] of less than 50%. For the same compound, the inhibition [4] was less than 50%, the inhibition [5] was less than 50% and the inhibition [6] was less than 50%. For the same compound, the inhibition [7] was 89%, the inhibition [8] was less than 50% and the inhibition [9] was less than 50%. It also gave an inhibition [10] of less than 50%, an inhibition [11] of less than 50% and an inhibition [12] of less than 50%. For the same compound, the inhibition [13] was less than 50%, the inhibition [14] was less than 50% and the inhibition [15] was less than 50%. For the same compound, the inhibition [16] was less than 50%, the inhibition [17] was less than 50% and the inhibition [18] was less than 50%. The inhibition [19] was 94%, the inhibition [20] was less than 50% and the inhibition [21] was 66%. For the same compound, the inhibition [22] was less than 50%, the inhibition [23] was less than 50% and the inhibition [24] was less than 50%. For the same compound, the inhibition [25] was less than 50%, the inhibition [26] was less than 50% and the inhibition [27] was less than 50%. It also gave an inhibition [28] of less than 50%, an inhibition [29] of less than 50% and an inhibition [30] of less than 50%. It also gave an inhibition [31] of less than 50%, an inhibition [32] of less than 50% and an inhibition [33] of 78%.
